Here are results for six compounds from paper PMC6072051 (MedChemComm, 2017).

The subject of one assay is ICL1. The conditions noted are these: DL-isocitrate as substrate, LDH assay; cited from earlier work.
Assay [1] concerns the target T1, M. tuberculosis ICL1 (Mycobacterium tuberculosis, UniProt P9WKK7).
T1 sequence (P9WKK7 1-428): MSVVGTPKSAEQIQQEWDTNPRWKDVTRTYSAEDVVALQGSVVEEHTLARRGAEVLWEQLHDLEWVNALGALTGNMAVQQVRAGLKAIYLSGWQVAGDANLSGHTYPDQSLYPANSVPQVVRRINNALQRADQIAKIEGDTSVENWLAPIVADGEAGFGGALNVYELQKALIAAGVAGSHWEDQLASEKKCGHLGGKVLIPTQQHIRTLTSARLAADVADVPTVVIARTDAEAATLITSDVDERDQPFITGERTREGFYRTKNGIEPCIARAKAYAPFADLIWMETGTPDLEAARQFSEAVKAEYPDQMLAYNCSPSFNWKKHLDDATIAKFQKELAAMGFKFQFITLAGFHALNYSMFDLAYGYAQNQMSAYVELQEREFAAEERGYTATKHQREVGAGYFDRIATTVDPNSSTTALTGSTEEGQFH
Briefly: 1H NMR assay of ICL1-catalysed turnover of DL-isocitrate. It is filed as biochemical. Particulars: for single concentration inhibition of ICL1: 100 μM inhibitor, 190 nM ICL1, 1 mM DL-isocitrate, 5 mM MgCl2. The gist of the method: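 Recombinant ICL1 from E. coli BL21(DE3), purified by His-trap and gel filtration. Reactions in 50 mM Tris-D11 pH 7.5, 90% H2O/10% D2O at 300 K. 1H spectra with excitation-sculpting water suppression every ~1.3 min track the isocitrate decrease and the succinate singlet at 2.3 ppm. Initial rates from 15–20 min; inhibitors at varied concentrations; triplicates; IC50 by 3-parameter sigmoid fit.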

Assay [2] concerns the target T1, M. tuberculosis ICL1. The assay can be described thus: 1H NMR ICL1 enzyme kinetics. The class given is biochemical. Particulars: methylisocitrate as substrate, 190 nM ICL1, 5 mM MgCl2.

In the case of `O=C(O)CC(C(=O)O)C(O)C(=O)O` (racemic) [DL-isocitrate, DL-Isocitrate], in the assay on ICL1, the Km is 190 µM and the kcat is recorded as 5.24 s^–1.

On to `O=C(O)CC[N+](=O)[O-]` [3-Nitropropionate, reference compound], for which, on M. tuberculosis ICL1 [1], the “single concentration inhibition of ICL1” value is reported as “most potent inhibitor”.

Consider `CCOC(=O)c1ccc(CC(=O)c2oc3cc(O)ccc3c2C)o1` [Compound 29], for which, at M. tuberculosis ICL1 [1], the IC50 was over 100 µM and the “single concentration inhibition of ICL1” value is “significantly inhibited ICL1”.

As for `CCOC(=O)c1cc2cc(CC(=O)c3ccc(O)cc3O)ccc2o1` [Compound 38], at M. tuberculosis ICL1 [1], the IC50 was over 100 µM and the “single concentration inhibition of ICL1” value is “significantly inhibited ICL1”.

For `COC(=O)C=CC(=O)c1ccc(OC)cc1` [Methyl-4-(4-methoxyphenyl)-4-oxobut-2-enoate, reference compound], the “single concentration inhibition of ICL1” value at M. tuberculosis ICL1 [1] was “weakest of the four tested”.

With `C[C@](CC(=O)O)(C(=O)O)[C@H](O)C(=O)O` [methylisocitrate], the “substrate concentration above which substrate inhibition was observed” value on M. tuberculosis ICL1 [2] was “exceeded 1 mM”.
